System: HepG2
Assay: Increase in glucose consumption in human HepG2 cells assessed as Gx/GDMSO ratio at 25 uM by glucose oxidase assay
Format: functional
Summary of the method: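 HepG2 glucose consumption screen. Test compounds at 25 μM, metformin at 5 mM. Activity expressed as ratio of glucose consumption to DMSO-treated cells (Gx/G_DMSO).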

Question: Which Ratio does the source give for `O=S(=O)(c1cccc(C(F)(F)F)c1)N1C[C@H]2CCCN3CCC[C@@H]([C@H]23)[C@H]1CCCCO` here?
Answer: 1.25

Question: For `CCCC[C@@H]1[C@H]2CCCN3CCC[C@@H](CN1C(=O)Nc1ccc(OC(F)(F)F)cc1)[C@@H]23`, which Ratio is on record?
Answer: 1.07

Question: How did the Ratio turn out when `O=C(O)CCC[C@@H]1[C@H]2CCCN3CCC[C@H](CN1S(=O)(=O)c1ccc(C(F)(F)F)cc1)[C@@H]23` was run?
Answer: 0.99

Question: With `O=S(=O)(c1ccc(C(F)(F)F)cc1)N1C[C@@H]2CCCN3CCC[C@@H]([C@H]23)[C@H]1CCCCO` as the compound, how does the Ratio read?
Answer: 1.04

Question: With `Cc1ccc(S(=O)(=O)N2C[C@@H]3CCCN4CCC[C@@H]([C@H]34)[C@H]2CCCC(=O)O)cc1` as the compound, how does the Ratio read?
Answer: 0.87

Question: Which Ratio does the source give for `Cc1ccc(S(=O)(=O)N2C[C@H]3CCCN4CCC[C@@H]([C@H]34)[C@H]2CCCCO)cc1` here?
Answer: 1.12

Question: Which Ratio does the source give for `O=S(=O)(c1ccc(C(F)(F)F)cc1)N1C[C@@H]2CCCN3CCC[C@@H]([C@H]23)[C@H]1CCCCN=C=S` here?
Answer: 1.02

Question: With `COC(=O)CCC[C@@H]1[C@H]2CCCN3CCC[C@H](CN1S(=O)(=O)c1ccc(C(F)(F)F)cc1)[C@@H]23` as the compound, how does the Ratio read?
Answer: 1.13

Question: Which Ratio does the source give for `CCCC[C@@H]1[C@H]2CCCN3CCC[C@@H](CN1S(=O)(=O)c1ccccc1C(F)(F)F)[C@@H]23` here?
Answer: 1.01

Question: How did the Ratio turn out when `CCCC[C@@H]1[C@H]2CCCN3CCC[C@@H](CN1C(=O)Nc1ccccc1C(F)(F)F)[C@@H]23` was run?
Answer: 1.03

Question: With `CCCC[C@@H]1[C@H]2CCCN3CCC[C@H](CN1S(=O)(=O)c1ccc(C)cc1)[C@@H]23` as the compound, how does the Ratio read?
Answer: 1.07

Question: With `CN(C)c1nnc(CCC[C@@H]2[C@H]3CCCN4CCC[C@@H](CN2S(=O)(=O)c2cccc(C(F)(F)F)c2)[C@@H]34)s1` as the compound, how does the Ratio read?
Answer: 0.97

Question: Which Ratio does the source give for `O=C(O)CCC[C@@H]1[C@H]2CCCN3CCC[C@@H](CN1S(=O)(=O)c1ccc(C(F)(F)F)cc1)[C@@H]23` here?
Answer: 1.03

Question: With `CCCC[C@@H]1[C@H]2CCCN3CCC[C@H](CN1S(=O)(=O)c1ccccc1C(F)(F)F)[C@@H]23` as the compound, how does the Ratio read?
Answer: 1.26

Question: `CCNc1nnc(CCC[C@@H]2[C@H]3CCCN4CCC[C@@H](CN2S(=O)(=O)c2ccc(C)cc2)[C@@H]34)s1` was tested. Which Ratio did it give?
Answer: 0.79

Question: Which Ratio does the source give for `CCCC[C@@H]1[C@H]2CCCN3CCC[C@@H](CN1C(=O)Nc1cccc(C)c1)[C@@H]23` here?
Answer: 1.32

Question: With `O=C1CCC[C@@H]2[C@H]3CCCN4CCC[C@@H](CN12)[C@@H]34` [MATRINE] as the compound, how does the Ratio read?
Answer: 1.26

Question: Which Ratio does the source give for `CC(=O)Nc1nnc(CCC[C@@H]2[C@H]3CCCN4CCC[C@@H](CN2S(=O)(=O)c2cccc(C(F)(F)F)c2)[C@@H]34)s1` here?
Answer: 0.89

Question: `CCCC[C@@H]1[C@H]2CCCN3CCC[C@@H](CN1S(=O)(=O)c1ccc(C)cc1)[C@@H]23` was tested. Which Ratio did it give?
Answer: 1.03

Question: For `Cc1ccc(S(=O)(=O)N2C[C@@H]3CCCN4CCC[C@@H]([C@H]34)[C@H]2CCCCO)cc1`, which Ratio is on record?
Answer: 1.16

Question: How did the Ratio turn out when `CCCC[C@@H]1[C@H]2CCCN3CCC[C@@H](CN1C(=O)Nc1ccc(C)cc1)[C@@H]23` was run?
Answer: 1.04

Question: How did the Ratio turn out when `CCCC[C@@H]1[C@H]2CCCN3CCC[C@@H](CN1C(=O)Nc1ccccc1C)[C@@H]23` was run?
Answer: 1.3

Question: With `CCCC[C@@H]1[C@H]2CCCN3CCC[C@@H](CN1C(=O)Nc1ccc(F)cc1)[C@@H]23` as the compound, how does the Ratio read?
Answer: 1.02

Question: For `O=C(O)CCC[C@@H]1[C@H]2CCCN3CCC[C@H](CN1S(=O)(=O)c1cccc(C(F)(F)F)c1)[C@@H]23`, which Ratio is on record?
Answer: 1.16

Question: With `O=S(=O)(c1ccccc1C(F)(F)F)N1C[C@H]2CCCN3CCC[C@@H]([C@H]23)[C@H]1CCCCO` as the compound, how does the Ratio read?
Answer: 1.24

Question: For `O=S(=O)(c1ccc(C(F)(F)F)cc1)N1C[C@H]2CCCN3CCC[C@@H]([C@H]23)[C@H]1CCCCO`, which Ratio is on record?
Answer: 1.06

Question: With `CCCC[C@@H]1[C@H]2CCCN3CCC[C@@H](CN1C(=O)Nc1ccc(C(F)(F)F)cc1)[C@@H]23` as the compound, how does the Ratio read?
Answer: 1.08

Question: How did the Ratio turn out when `Nc1nnc(CCC[C@@H]2[C@H]3CCCN4CCC[C@@H](CN2S(=O)(=O)c2cccc(C(F)(F)F)c2)[C@@H]34)s1` was run?
Answer: 1.04

Question: For `CCCC[C@@H]1[C@H]2CCCN3CCC[C@H](CN1S(=O)(=O)c1cccc(C(F)(F)F)c1)[C@@H]23`, which Ratio is on record?
Answer: 1.2

Question: For `COC(=O)CCC[C@@H]1[C@H]2CCCN3CCC[C@H](CN1S(=O)(=O)c1ccccc1C(F)(F)F)[C@@H]23`, which Ratio is on record?
Answer: 1.23

Question: For `Nc1nnc(CCC[C@@H]2[C@H]3CCCN4CCC[C@@H](CN2S(=O)(=O)c2cccc(C(F)(F)F)c2)[C@@H]34)o1`, which Ratio is on record?
Answer: 1.34

Question: How did the Ratio turn out when `CC[C@@H]1[C@H]2CCCN3CCC[C@@H](CN1S(=O)(=O)c1ccccc1C(F)(F)F)[C@@H]23` was run?
Answer: 1.26

Question: For `CCCC[C@@H]1[C@H]2CCCN3CCC[C@@H](CN1C(=O)Nc1c(C)cccc1C)[C@@H]23`, which Ratio is on record?
Answer: 1.14

Question: `CCCC[C@@H]1[C@H]2CCCN3CCC[C@H](CN1S(=O)(=O)c1ccc(C(F)(F)F)cc1)[C@@H]23` was tested. Which Ratio did it give?
Answer: 1.17

Question: With `O=C(O)C[C@@H]1[C@H]2CCCN3CCC[C@@H](CN1S(=O)(=O)c1cccc(C(F)(F)F)c1)[C@@H]23` as the compound, how does the Ratio read?
Answer: 1.06

Question: For `O=C1CCC[C@@H]2[C@H]3CCCN4CCC[C@H](CN12)[C@@H]34` [SOPHORIDINE], which Ratio is on record?
Answer: 1.22

Question: For `O=C(O)CCC[C@@H]1[C@H]2CCCN3CCC[C@H](CN1S(=O)(=O)c1ccccc1C(F)(F)F)[C@@H]23`, which Ratio is on record?
Answer: 1.12

Question: For `Nc1nnc(CCC[C@@H]2[C@H]3CCCN4CCC[C@@H](CN2S(=O)(=O)c2ccc(C(F)(F)F)cc2)[C@@H]34)o1`, which Ratio is on record?
Answer: 1.18

Question: Which Ratio does the source give for `COC(=O)CCC[C@@H]1[C@H]2CCCN3CCC[C@H](CN1S(=O)(=O)c1cccc(C(F)(F)F)c1)[C@@H]23` here?
Answer: 1.21

Question: How did the Ratio turn out when `COC(=O)CCC[C@@H]1[C@H]2CCCN3CCC[C@H](CN1S(=O)(=O)c1ccc(C)cc1)[C@@H]23` was run?
Answer: 1.14

Question: How did the Ratio turn out when `CNc1nnc(CCC[C@@H]2[C@H]3CCCN4CCC[C@@H](CN2S(=O)(=O)c2cccc(C(F)(F)F)c2)[C@@H]34)s1` was run?
Answer: 0.86

Question: How did the Ratio turn out when `CC[C@@H]1[C@H]2CCCN3CCC[C@@H](CN1S(=O)(=O)c1ccc(C(F)(F)F)cc1)[C@@H]23` was run?
Answer: 1.32

Question: How did the Ratio turn out when `O=C1C=CC[C@@H]2[C@H]3CCCN4CCC[C@@H](CN12)[C@@H]34` [SOPHOCARPINE] was run?
Answer: 1.11

Question: For `CCCC[C@@H]1[C@H]2CCCN3CCC[C@@H](CN1C(=O)Nc1cccc(C(F)(F)F)c1)[C@@H]23`, which Ratio is on record?
Answer: 1
